Experiment [1] has as its target T1, Aromatic-L-amino-acid decarboxylase (Sus scrofa) (UniProt P80041).
T1 sequence (whole entry): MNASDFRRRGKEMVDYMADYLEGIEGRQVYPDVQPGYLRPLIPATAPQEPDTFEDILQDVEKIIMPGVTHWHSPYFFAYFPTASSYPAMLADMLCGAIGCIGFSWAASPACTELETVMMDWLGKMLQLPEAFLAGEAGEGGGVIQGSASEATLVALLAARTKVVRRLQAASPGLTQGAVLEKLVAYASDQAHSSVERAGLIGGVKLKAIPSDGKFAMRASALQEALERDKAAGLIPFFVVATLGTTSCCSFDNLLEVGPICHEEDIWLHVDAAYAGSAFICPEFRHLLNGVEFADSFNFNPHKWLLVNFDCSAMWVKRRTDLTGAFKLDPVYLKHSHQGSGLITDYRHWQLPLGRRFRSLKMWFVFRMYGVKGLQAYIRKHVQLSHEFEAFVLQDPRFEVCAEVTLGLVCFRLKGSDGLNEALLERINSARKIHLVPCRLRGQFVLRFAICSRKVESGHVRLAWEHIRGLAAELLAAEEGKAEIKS
Kind of experiment: Relative inhibitory comparison to that of (+)D-m-Tyrosine.

For experiment [2], the target named is T2, Aromatic-L-amino-acid decarboxylase (Sus scrofa, UniProt P80041).
T2 sequence (P80041 whole entry): T1 sequence (whole entry)
Kind of experiment: Inhibitory activity against pig kidney L-aromatic amino acid decarboxylase (Dopa decarboxylase). The gist of the method: (§1)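 The enzyme was purified from pig kidney. The crude extract was clarified with Bioacryl-BP-1000 and centrifuged, then run over DEAE-cellulose, phenyl Sepharose CL-4B and Sephacryl S-300. Decarboxylase activity was measured by a continuous spectrophotometric CO₂-detection procedure using a commercial CO₂ kit. Inhibition was expressed as Ki.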

The target in experiment [3] is T2, Aromatic-L-amino-acid decarboxylase. As to the kind of experiment: Inhibitory activity against pig kidney L-aromatic amino acid decarboxylase (Dopamine decarboxylase). The gist of the method: as §1

As for `NC1(C(=O)O)CC1c1cccc(O)c1` (single isomer, unassigned; (+)) [listing 1 of 2 here], the Relative inhibition in experiment [1] was 45.4.
Compound `NC1(C(=O)O)CC1c1cccc(O)c1` (single isomer, unassigned; (-)) [listing 1 of 2 here] had a Relative inhibition in experiment [1] of 1.6.
One may read the Ki as a dissociation constant, usually derived from enzyme kinetics or from competition with a known ligand. The low end stands for tighter binding, the high end for weaker binding. In the case of `N[C@@]1(C(=O)O)C[C@H]1c1cccc(O)c1`, the Relative inhibition in experiment [1] is 20.4. The compound also yielded an inhibitory constant (Ki) in experiment [2] of 49 µM.
For `N[C@]1(C(=O)O)C[C@@H]1c1cccc(O)c1` the same measures were 3 and 330 µM.
On to `NC1(C(=O)O)CC1c1cccc(O)c1` (single isomer, unassigned; (-)) [listing 2 of 2 here], for which, in experiment [2], affinity was put at a Ki of 630 µM.
In experiment [3], `NC1(C(=O)O)CC1c1cccc(O)c1` (single isomer, unassigned; (+)) [listing 2 of 2 here] returned a Ki of 22 µM.

(Values after ChEMBL document CHEMBL1126325, “Inhibition of pig kidney L-aromatic amino acid decarboxylase by 2,3-methano-m-tyrosines” (J Med Chem, 1992).)
